Test results taken from ChEMBL document CHEMBL1122648 (J Med Chem, 1984).

Assays:
[1] = system: CCRF-CEM; assay: In vitro cytotoxicity by its growth inhibitory activity against human leukemic lymphoblasts (CEM cells).; format: functional, cell-based
Method in brief: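 Human leukemic lymphoblasts (CEM) counted after 48 h of drug exposure. Compounds dissolved in Me2SO (1 mg/mL), diluted 10-fold in Me2SO, then added to growth medium (final Me2SO 0.1%). Triplicate tubes per dose, averaged; IC50 reported.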

[2] = target: T1, Dihydrofolate reductase (Bos taurus, UniProt P00376); assay: In vitro ability to inhibit the Dihydrofolate reductase extracted from beef liver.
T1 sequence (P00376 whole entry): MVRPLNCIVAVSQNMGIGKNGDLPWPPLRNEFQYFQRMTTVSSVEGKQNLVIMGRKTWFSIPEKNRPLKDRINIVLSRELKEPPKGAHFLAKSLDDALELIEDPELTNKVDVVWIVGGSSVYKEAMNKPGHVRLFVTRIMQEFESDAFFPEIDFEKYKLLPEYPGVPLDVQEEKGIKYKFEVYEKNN

[3] = Compound was evaluated for its inhibitory effect on deoxyuridine ([3H]dUrd ) incorporation into DNA of CEM/MTX cells in culture at conc. 10e-7; format: functional, Homo sapiens; set-up: scale not given: the % may be the effect or the level left
Method in brief: (§1)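 Log-phase CEM or CEM/MTX (transport-defective) cells, 2×10^5 per tube in serum-free EBSS, exposed to 10^-7–10^-4 M compound for 1 h at 37 °C under 5% CO2. Then pulsed 0.5 h with [3H]dThd or [3H]dUrd, washed in cold EBSS and lysed in SDS with tRNA carrier. DNA precipitated with cold 0.5 N HClO4; acid-insoluble counts given as % of untreated controls.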

[4] = Compound was evaluated for its inhibitory effect on deoxyuridine ([3H]dUrd) incorporation into DNA of CEM/MTX cells in culture at conc. 10e-4; format: functional, Homo sapiens; set-up: scale not given: the % may be the effect or the level left; method in brief: as §1
[5] = Compound was evaluated for its inhibitory effect on deoxyuridine ([3H]dUrd) incorporation into DNA of CEM cells in culture at conc. 10e-4; format: functional, Homo sapiens, CCRF-CEM; set-up: scale not given: the % may be the effect or the level left; method in brief: as §1
[6] = Compound was evaluated for its inhibitory effect on deoxyuridine ([3H]dUrd) incorporation into DNA of CEM/MTX cells in culture at conc. 10e-5; format: functional, Homo sapiens; set-up: scale not given: the % may be the effect or the level left; method in brief: as §1
[7] = Compound was evaluated for its inhibitory effect on thymidine ([3H]dThd) incorporation into DNA of CEM cells in culture at conc. 10e-6; format: functional, Homo sapiens, CCRF-CEM; set-up: scale not given: the % may be the effect or the level left; method in brief: as §1
[8] = Compound was evaluated for its inhibitory effect on deoxyuridine ([3H]dUrd ) incorporation into DNA of CEM cells in culture at conc. 10e-7; format: functional, Homo sapiens, CCRF-CEM; set-up: scale not given: the % may be the effect or the level left; method in brief: as §1
[9] = Compound was evaluated for its inhibitory effect on thymidine ([3H]dThd) incorporation into DNA of CEM cells in at conc. 10e-7; format: functional, Homo sapiens, CCRF-CEM; set-up: scale not given: the % may be the effect or the level left; method in brief: as §1
[10] = Compound was evaluated for its inhibitory effect on thymidine ([3H]dThd) incorporation into DNA of CEM/MTX cells in culture at conc. 10e-4; format: functional, Homo sapiens; set-up: scale not given: the % may be the effect or the level left; method in brief: as §1
[11] = Compound was evaluated for its inhibitory effect on deoxyuridine ([3H]dUrd) incorporation into DNA of CEM cells in culture at conc. 10e-5; format: functional, Homo sapiens, CCRF-CEM; set-up: scale not given: the % may be the effect or the level left; method in brief: as §1
[12] = Compound was evaluated for its inhibitory effect on deoxyuridine ([3H]-dUrd) incorporation into DNA of CEM cells in at conc. 10e-6; format: functional, Homo sapiens, CCRF-CEM; set-up: scale not given: the % may be the effect or the level left; method in brief: as §1
[13] = Compound was evaluated for its inhibitory effect on thymidine ([3H]-dThd) incorporation into DNA of CEM cells in culture at conc. 10e-4; format: functional, Homo sapiens, CCRF-CEM; set-up: scale not given: the % may be the effect or the level left; method in brief: as §1
[14] = Compound was evaluated for its inhibitory effect on thymidine [3H]dThd) incorporation into DNA of CEM/MTX cells in culture at conc. 10e-5; format: functional, Homo sapiens; set-up: scale not given: the % may be the effect or the level left; method in brief: as §1
[15] = Compound was evaluated for its inhibitory effect on thymidine ([3H]dThd) incorporation into DNA of CEM cells in culture at conc. 10e-5; format: functional, Homo sapiens, CCRF-CEM; set-up: scale not given: the % may be the effect or the level left; method in brief: as §1
[16] = Compound was evaluated for its inhibitory effect on thymidine [3H]-dThd) incorporation into DNA of CEM/MTX cells in culture at conc. 10e-6; format: functional, Homo sapiens; set-up: scale not given: the % may be the effect or the level left; method in brief: as §1
[17] = Compound was evaluated for its inhibitory effect on deoxyuridine ([3H]dUrd) incorporation into DNA of CEM/MTX cells in culture at conc. 10e-6; format: functional, Homo sapiens; set-up: scale not given: the % may be the effect or the level left; method in brief: as §1
[18] = Compound was evaluated for its inhibitory effect on thymidine ([3H]-dThd) incorporation into DNA of CEM/MTX cells in at conc. 10e-7.; format: functional, Homo sapiens; set-up: scale not given: the % may be the effect or the level left; method in brief: as §1

CCCCCCCCOC(=O)CCC(NC(=O)c1ccc(N(C)Cc2cnc3nc(N)nc(N)c3n2)cc1)C(=O)O (stereo not drawn)
IC50 [1]: 920 nM | IC50 [2]: 5.4 nM

CCCCOC(=O)CCC(NC(=O)c1ccc(N(C)Cc2cnc3nc(N)nc(N)c3n2)cc1)C(=O)O (stereo not drawn)
IC50 [1]: 780 nM | IC50 [2]: 5.4 nM

CCCCCCCCCCCCCCCCOC(=O)C(CCC(=O)O)NC(=O)c1ccc(N(C)Cc2cnc3nc(N)nc(N)c3n2)cc1 (stereo not drawn)
IC50 [1]: 250 nM | IC50 [2]: 1200 nM

CCCCOC(=O)C(CCC(=O)O)NC(=O)c1ccc(N(C)Cc2cnc3nc(N)nc(N)c3n2)cc1 (stereo not drawn)
IC50 [1]: 2000 nM | IC50 [2]: 56 nM

CCCCCCCCCCCCOC(=O)C(CCC(=O)O)NC(=O)c1ccc(N(C)Cc2cnc3nc(N)nc(N)c3n2)cc1 (stereo not drawn)
IC50 [1]: 2100 nM | IC50 [2]: 440 nM

CCCCCCCCOC(=O)C(CCC(=O)O)NC(=O)c1ccc(N(C)Cc2cnc3nc(N)nc(N)c3n2)cc1 (stereo not drawn)
IC50 [1]: 3000 nM | IC50 [2]: 360 nM

CCCCCCCCCCCCOC(=O)CCC(NC(=O)c1ccc(N(C)Cc2cnc3nc(N)nc(N)c3n2)cc1)C(=O)O (stereo not drawn)
IC50 [1]: 370 nM | IC50 [2]: 34 nM

CCCCCCCCCCCCCCCCOC(=O)CCC(NC(=O)c1ccc(N(C)Cc2cnc3nc(N)nc(N)c3n2)cc1)C(=O)O (stereo not drawn)
Control [3]: 95% | Control [4]: 2% | Control [5]: 7% | Control [6]: 55% | Control [7]: 67% | Control [8]: 117% | Control [9]: 92% | IC50 [1]: 110 nM | Control [10]: 8% | Control [11]: 14% | Control [12]: 64% | Control [13]: 17% | IC50 [2]: 37 nM | Control [14]: 15% | Control [15]: 25% | Control [16]: 108% | Control [17]: 103% | Control [18]: 81%

CN(Cc1cnc2nc(N)nc(N)c2n1)c1ccc(C(=O)N[C@@H](CCC(=O)O)C(=O)O)cc1 [METHOTREXATE]
IC50 [1]: 25 nM
